# Data: ChEMBL document CHEMBL1799960, “Diadenosine 5',5''-(boranated)polyphosphonate analogues as selective nucleotide pyrophosphatase/phosphodiesterase inhibitors” (J Med Chem, 2010)
# Calls of active or inactive are those of the source. The calls are words filed in the database; no cut-off is given here.
# Key:
# [1] = target: T1, Ectonucleoside triphosphate diphosphohydrolase 8 (Homo sapiens) (UniProt Q5MY95); assay: Inhibition of human NTPDase8 expressed in COS7 cells assessed as amount of inorganic phosphate released using ATP as the substrate at 100 uM after 15 mins by malachite green reagent method; assay type: cell-based; conditions: COS-7
# T1 sequence (whole entry): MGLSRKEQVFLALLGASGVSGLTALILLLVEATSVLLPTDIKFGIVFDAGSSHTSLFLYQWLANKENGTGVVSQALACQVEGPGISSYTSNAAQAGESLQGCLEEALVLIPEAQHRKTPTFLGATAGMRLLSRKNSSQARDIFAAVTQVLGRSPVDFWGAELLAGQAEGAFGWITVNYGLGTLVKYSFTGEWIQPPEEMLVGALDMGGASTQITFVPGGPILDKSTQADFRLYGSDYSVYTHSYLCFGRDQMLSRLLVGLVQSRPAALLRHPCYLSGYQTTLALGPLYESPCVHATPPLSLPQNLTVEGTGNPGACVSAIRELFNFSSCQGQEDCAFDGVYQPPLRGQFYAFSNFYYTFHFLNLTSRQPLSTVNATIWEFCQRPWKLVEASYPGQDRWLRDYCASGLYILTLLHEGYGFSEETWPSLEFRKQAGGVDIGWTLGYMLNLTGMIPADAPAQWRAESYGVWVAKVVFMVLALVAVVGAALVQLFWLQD
# Outline: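 Protein extracts of transfected COS-7 cells (ecto-5'-nucleotidase: 100 μM AMP substrate; NTPDases: 100 μM ATP) were preincubated 3 min at 37 °C in Tris-Ringer pH 7.3 with inhibitor at 100 μM final. After 15 min, malachite green stop; Pi read at 630 nm. Activity given as % of substrate-only control. Mean ± SD of three experiments in triplicate.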
# [2] = target: T2, Ectonucleotide pyrophosphatase/phosphodiesterase family member 1 (Homo sapiens) (UniProt P22413); assay: Inhibition of human NPP1 expressed in COS7 cells assessed as amount of inorganic phosphate released using ATP as the substrate at 100 uM after 15 mins by malachite green reagent method; assay type: cell-based; conditions: COS-7
# T2 sequence (whole entry): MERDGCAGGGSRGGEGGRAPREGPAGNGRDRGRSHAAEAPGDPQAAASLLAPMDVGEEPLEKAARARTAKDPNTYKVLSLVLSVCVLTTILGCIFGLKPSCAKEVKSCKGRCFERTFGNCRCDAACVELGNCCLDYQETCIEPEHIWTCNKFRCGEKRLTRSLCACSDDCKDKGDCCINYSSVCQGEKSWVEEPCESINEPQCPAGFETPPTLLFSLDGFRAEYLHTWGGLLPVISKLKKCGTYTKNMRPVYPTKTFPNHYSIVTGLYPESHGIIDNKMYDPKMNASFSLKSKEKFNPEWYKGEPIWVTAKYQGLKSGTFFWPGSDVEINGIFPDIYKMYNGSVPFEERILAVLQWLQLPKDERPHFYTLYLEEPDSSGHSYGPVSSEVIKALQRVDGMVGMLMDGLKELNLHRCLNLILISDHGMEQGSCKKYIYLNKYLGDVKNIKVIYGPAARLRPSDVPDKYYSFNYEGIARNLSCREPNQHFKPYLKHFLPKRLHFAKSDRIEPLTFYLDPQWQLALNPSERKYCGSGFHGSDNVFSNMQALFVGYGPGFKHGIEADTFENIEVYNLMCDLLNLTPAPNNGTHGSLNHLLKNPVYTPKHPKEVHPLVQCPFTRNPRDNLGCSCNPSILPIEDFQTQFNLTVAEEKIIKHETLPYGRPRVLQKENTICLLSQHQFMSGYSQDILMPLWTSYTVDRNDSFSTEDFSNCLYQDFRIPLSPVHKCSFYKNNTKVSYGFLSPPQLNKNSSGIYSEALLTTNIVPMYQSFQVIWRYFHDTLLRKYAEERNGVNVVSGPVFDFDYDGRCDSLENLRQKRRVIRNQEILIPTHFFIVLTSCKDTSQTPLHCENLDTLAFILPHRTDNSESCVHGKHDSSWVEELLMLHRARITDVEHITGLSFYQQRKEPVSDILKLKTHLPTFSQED
# [3] = target: T3, Ectonucleotide pyrophosphatase/phosphodiesterase family member 3 (Homo sapiens) (UniProt O14638); assay: Inhibition of human NPP3 expressed in COS7 cells assessed as production of p-nitrophenol using Ap5A as the substrate at 100 uM after 30 mins […]; assay type: cell-based; conditions: COS-7
# T3 sequence (whole entry): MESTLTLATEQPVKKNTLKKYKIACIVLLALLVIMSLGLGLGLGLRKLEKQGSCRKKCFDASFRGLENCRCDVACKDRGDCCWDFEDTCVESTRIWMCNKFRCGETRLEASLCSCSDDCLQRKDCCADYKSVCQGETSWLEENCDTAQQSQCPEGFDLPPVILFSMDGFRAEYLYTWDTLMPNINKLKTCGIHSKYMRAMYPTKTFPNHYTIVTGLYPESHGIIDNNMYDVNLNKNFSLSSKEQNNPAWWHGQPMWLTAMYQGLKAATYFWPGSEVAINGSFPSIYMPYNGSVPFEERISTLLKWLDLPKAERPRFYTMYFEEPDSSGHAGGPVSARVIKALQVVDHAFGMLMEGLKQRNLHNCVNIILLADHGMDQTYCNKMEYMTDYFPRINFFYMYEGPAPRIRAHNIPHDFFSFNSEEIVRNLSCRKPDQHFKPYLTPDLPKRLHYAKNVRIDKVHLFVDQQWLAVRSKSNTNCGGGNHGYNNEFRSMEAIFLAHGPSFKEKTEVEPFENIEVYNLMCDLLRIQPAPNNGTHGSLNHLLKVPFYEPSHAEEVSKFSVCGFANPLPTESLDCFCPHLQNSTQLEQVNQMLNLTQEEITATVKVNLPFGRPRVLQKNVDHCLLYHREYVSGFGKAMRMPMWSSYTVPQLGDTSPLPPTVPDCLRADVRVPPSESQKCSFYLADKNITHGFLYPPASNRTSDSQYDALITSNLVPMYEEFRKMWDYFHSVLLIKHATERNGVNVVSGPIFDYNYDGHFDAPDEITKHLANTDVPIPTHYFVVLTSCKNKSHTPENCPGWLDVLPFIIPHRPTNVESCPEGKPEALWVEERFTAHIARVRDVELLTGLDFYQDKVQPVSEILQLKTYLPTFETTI
# [4] = target: T3, Ectonucleotide pyrophosphatase/phosphodiesterase family member 3 (Homo sapiens); assay: Inhibition of human NPP3 expressed in COS7 cells assessed as amount of inorganic phosphate released using ATP as the substrate at 100 uM after 15 mins by malachite green reagent method; assay type: cell-based; conditions: COS-7
# [5] = target: T4, Ectonucleotide pyrophosphatase/phosphodiesterase family member 1 (Homo sapiens, UniProt P22413); assay: Inhibition of human NPP1 expressed in COS7 cells assessed as production of p-nitrophenol using pnp-TMP as the substrate after 15 mins […]; assay type: cell-based, COS-7
# T4 sequence (P22413 whole entry): T2 sequence (whole entry)
# Outline: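 Human NPP1 COS-7 extract in Tris pH 8.5 buffer at 37 °C with pnp-TMP; p-nitrophenol read at 405 nm after 15 min. […] Values from Dixon and Cornish-Bowden plots of three independent experiments in triplicate.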
Compound,inhibition [1],inhibition [2] [%],inhibition [3] [%],inhibition [4] [%],IC50 [5] [µM],Ki [5] [µM]
BP(=O)(OP(=O)(O)CP(=O)(O)OC[C@H]1O[C@@H](n2cnc3c(N)ncnc32)C[C@@H]1O)OP(=O)(O)CP(=O)(O)OC[C@H]1O[C@@H](n2cnc3c(N)ncnc32)C[C@@H]1O,inactive,70,10,65,13,9
Nc1ncnc2c1ncn2[C@@H]1O[C@H](COP(=O)(O)CP(=O)(O)OP(=O)(O)CP(=O)(O)OC[C@H]2O[C@@H](n3cnc4c(N)ncnc43)[C@H](O)[C@@H]2O)[C@@H](O)[C@H]1O,inactive,70,10,65,33,13
BP(=O)(OP(=O)(O)CP(=O)(O)OC[C@H]1O[C@@H](n2cnc3c(N)ncnc32)[C@H](O)[C@@H]1O)OP(=O)(O)CP(=O)(O)OC[C@H]1O[C@@H](n2cnc3c(N)ncnc32)[C@H](O)[C@@H]1O,inactive,> 90,10,90,63,20
Nc1ncnc2c1ncn2[C@H]1C[C@H](O)[C@@H](COP(=O)(O)CP(=O)(O)OP(=O)(O)CP(=O)(O)OC[C@H]2O[C@@H](n3cnc4c(N)ncnc43)C[C@@H]2O)O1,inactive,> 90,10,90,50,51
